One test has as its target D(3) dopamine receptor (Homo sapiens, UniProt P35462). Put plainly: Displacement of [3H]spiperone from human Dopamine receptor D3 expressed in CHO cells. The class given is cell-based. The method, boiled down:
(§1)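 [3H]Spiperone displacement from cloned human dopamine receptors stably expressed in CHO cells: D2long, D2short, D3 and D4.4 (the D4 line used the D4.4 variant). Ki values were determined.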

Test [1] concerns the target T1, D(2) dopamine receptor (Homo sapiens, UniProt P14416). Nature of the test: In vitro for its ability to displace [3H]- spiperone from cloned human dopamine D2 long receptor expressed in CHO cells. The class given is cell-based. The method, boiled down: as §1
Test [2] deals with T1, D(2) dopamine receptor. Nature of the test: In vitro for its ability to displace [3H]- spiperone from cloned human dopamine D2 short receptor expressed in CHO cells. It is filed as cell-based. The method, boiled down: as §1
A further test concerns the target D(1A) dopamine receptor (Bos taurus, UniProt Q95136). Put plainly: In vitro for its ability to displace [3H]- SCH 23390 from Dopamine receptor D1 in bovine striatal membrane […]. It is filed as cell-based, Striatum. The method, boiled down:
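D1 affinity was measured with bovine striatal membrane preparations and the D1-selective antagonist [3H]SCH 23390 as radioligand. Ki values were determined.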

The next test has as its target T2, D(4) dopamine receptor (Homo sapiens, UniProt P21917).
T2 sequence (P21917 whole entry): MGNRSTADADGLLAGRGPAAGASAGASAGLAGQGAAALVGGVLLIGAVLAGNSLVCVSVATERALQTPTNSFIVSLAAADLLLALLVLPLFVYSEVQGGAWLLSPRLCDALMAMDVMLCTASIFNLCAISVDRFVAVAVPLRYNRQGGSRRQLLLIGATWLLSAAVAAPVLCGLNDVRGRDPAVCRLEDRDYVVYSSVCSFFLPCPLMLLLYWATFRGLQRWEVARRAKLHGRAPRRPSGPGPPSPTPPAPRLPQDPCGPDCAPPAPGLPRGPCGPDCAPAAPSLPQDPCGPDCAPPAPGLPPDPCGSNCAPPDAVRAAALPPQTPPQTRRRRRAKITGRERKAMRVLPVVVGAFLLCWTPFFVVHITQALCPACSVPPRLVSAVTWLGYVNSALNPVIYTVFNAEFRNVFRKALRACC
Put plainly: In vitro for its ability to displace [3H]- spiperone from cloned human Dopamine receptor D4 expressed in CHO cells. The class given is cell-based. The method, boiled down:
as §1

Test [3] in a line: In vitro for its ability to displace [3H]- ketanserin from 5-hydroxytryptamine 2 receptor in porcine brain homogenate. It is filed as tissue-based. The method, boiled down: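 5-HT2 binding was measured in porcine brain homogenates by displacement of [3H]ketanserine. Ki values were determined.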
Test [4] has as its target T1, D(2) dopamine receptor. Put plainly: In vitro for its ability to displace [3H]- spiperone from cloned human Dopamine receptor D2L expressed in CHO cells. The class given is cell-based. The method, boiled down: as §1

Usually Ki stands for the dissociation constant of the complex between target and ligand, obtained from inhibition or displacement. The low end stands for tighter binding, the high end for weaker binding.

Sequence of D(3) dopamine receptor (P35462 whole entry): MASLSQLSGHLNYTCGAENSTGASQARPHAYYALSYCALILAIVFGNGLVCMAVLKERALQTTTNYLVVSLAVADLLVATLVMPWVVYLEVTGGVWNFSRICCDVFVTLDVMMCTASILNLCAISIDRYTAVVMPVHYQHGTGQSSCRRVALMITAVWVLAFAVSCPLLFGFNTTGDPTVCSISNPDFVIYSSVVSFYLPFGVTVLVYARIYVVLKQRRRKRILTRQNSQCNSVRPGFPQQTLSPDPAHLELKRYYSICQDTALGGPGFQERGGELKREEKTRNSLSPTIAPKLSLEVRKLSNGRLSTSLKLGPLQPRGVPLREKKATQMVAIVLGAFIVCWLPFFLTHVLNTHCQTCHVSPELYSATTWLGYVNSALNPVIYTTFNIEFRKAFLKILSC
T1 sequence (P14416 whole entry): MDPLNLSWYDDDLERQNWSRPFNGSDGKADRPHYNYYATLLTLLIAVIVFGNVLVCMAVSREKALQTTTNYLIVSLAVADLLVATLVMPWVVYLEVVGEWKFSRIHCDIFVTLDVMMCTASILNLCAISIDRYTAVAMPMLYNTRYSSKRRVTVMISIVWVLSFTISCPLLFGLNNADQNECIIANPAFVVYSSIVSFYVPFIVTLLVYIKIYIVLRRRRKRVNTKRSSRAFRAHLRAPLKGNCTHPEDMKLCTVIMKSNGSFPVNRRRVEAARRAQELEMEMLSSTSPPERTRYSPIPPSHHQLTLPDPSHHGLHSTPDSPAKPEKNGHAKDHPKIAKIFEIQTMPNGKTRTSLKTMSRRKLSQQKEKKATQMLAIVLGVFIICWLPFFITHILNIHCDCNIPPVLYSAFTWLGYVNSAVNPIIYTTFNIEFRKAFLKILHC
Sequence of D(1A) dopamine receptor (Q95136 whole entry): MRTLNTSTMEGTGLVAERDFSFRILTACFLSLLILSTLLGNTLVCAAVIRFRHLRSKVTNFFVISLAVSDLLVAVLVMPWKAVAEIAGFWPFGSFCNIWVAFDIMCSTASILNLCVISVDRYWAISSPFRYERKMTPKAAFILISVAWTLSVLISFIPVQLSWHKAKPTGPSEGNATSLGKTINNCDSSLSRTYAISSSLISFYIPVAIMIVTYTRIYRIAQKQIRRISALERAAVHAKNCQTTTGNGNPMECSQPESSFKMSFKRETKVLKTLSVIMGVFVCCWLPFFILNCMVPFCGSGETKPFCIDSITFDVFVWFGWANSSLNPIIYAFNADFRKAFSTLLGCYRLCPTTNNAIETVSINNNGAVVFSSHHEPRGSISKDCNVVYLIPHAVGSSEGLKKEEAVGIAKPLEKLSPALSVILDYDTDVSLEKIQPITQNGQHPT

`c1ccc(C2=NC[C@H](CN3CCN(c4ccccc4)CC3)N2)cc1` (stereo in doubt): the Ki was 9000 nM on D(3) dopamine receptor, 14000 nM on D(2) dopamine receptor [1] and 10000 nM at D(2) dopamine receptor [2].
Regarding `COc1ccc(Br)cc1C1=N[C@@H](CN2CCN(c3ccccc3)CC2)CO1` (stereo in doubt; 4c), the Ki on D(1A) dopamine receptor was determined as 9000 nM; on D(3) dopamine receptor it was 5200 nM; on D(2) dopamine receptor [1], 2200 nM; at D(2) dopamine receptor [2], 900 nM; at D(4) dopamine receptor it was 1600 nM.
`COc1ccc(Br)cc1C1=N[C@@H](CN2CCN(c3ccccc3)CC2)CO1` (stereo in doubt): the Ki on D(1A) dopamine receptor turned out to be 2000 nM; at D(3) dopamine receptor it was 1000 nM; on D(2) dopamine receptor [1] it was 400 nM; on D(2) dopamine receptor [2] it was 110 nM; on D(4) dopamine receptor, 390 nM.
On the same counts, the results for `COc1ccc(Br)cc1C1=N[C@@H](CN2CCN(c3ccccc3)CC2)[C@@H](C)O1` (stereo in doubt; 4d) are 3500 nM, 2500 nM, 3700 nM, 2400 nM and 290 nM.
On to `c1ccc(C2=NC[C@H](CN3CCN(c4ccccc4)CC3)N2)cc1` (stereo in doubt; 4e), for which the Ki on D(1A) dopamine receptor amounted to 12000 nM; on D(3) dopamine receptor it was 7100 nM; on D(2) dopamine receptor [2], 11000 nM; in test [3] it was 870 nM; on D(2) dopamine receptor [4] it was 10000 nM.
As to `c1ccc(C2=N[C@@H](CN3CCN(c4ccccc4)CC3)CS2)cc1` (stereo in doubt; 4f), the inhibition constant (Ki) on D(1A) dopamine receptor stood at 16000 nM; at D(3) dopamine receptor (cho), 1200 nM; on D(2) dopamine receptor [1], 1500 nM; at D(2) dopamine receptor [2] it was 1100 nM; on D(4) dopamine receptor, 1800 nM.
With `c1ccc(C2=N[C@@H](CN3CCN(c4ccccc4)CC3)CS2)cc1` (stereo in doubt), the inhibitory constant (Ki) at D(1A) dopamine receptor worked out at 4500 nM; on D(3) dopamine receptor, 1200 nM; on D(2) dopamine receptor [1], 1100 nM; on D(2) dopamine receptor [2], 720 nM; at D(4) dopamine receptor, 1200 nM.
Turning to `COc1ccc(Br)cc1C1=N[C@@H](CN2CCN(c3ccccc3)CC2)[C@@H](C)O1` (stereo in doubt), the Ki on D(1A) dopamine receptor was found to be 480 nM; at D(3) dopamine receptor, 10000 nM; on D(2) dopamine receptor [1] it was 21000 nM; on D(2) dopamine receptor [2], 18000 nM; at D(4) dopamine receptor it was 3300 nM.
In the same order, the values of `c1ccc(C2=N[C@@H](CN3CCN(c4ccccc4)CC3)CO2)cc1` (stereo in doubt) are 4000 nM, 690 nM, 690 nM, 330 nM and 410 nM.
For `C[C@@H]1OC(c2ccccc2)=N[C@H]1CN1CCN(c2ccccc2)CC1` (stereo in doubt; 4b), the Ki was 20000 nM at D(1A) dopamine receptor; 2700 nM on D(3) dopamine receptor; 3200 nM at D(2) dopamine receptor [1]; 1900 nM on D(2) dopamine receptor [2]; 700 nM at D(4) dopamine receptor.
For the molecule `c1ccc(C2=N[C@@H](CN3CCN(c4ccccc4)CC3)CO2)cc1` (stereo in doubt; 4a), the Ki on D(1A) dopamine receptor is 9700 nM; at D(3) dopamine receptor, 3300 nM; on D(2) dopamine receptor [1], 1700 nM; at D(2) dopamine receptor [2], 1100 nM; on D(4) dopamine receptor, 340 nM.
In the same order, the values of `C[C@@H]1OC(c2ccccc2)=N[C@H]1CN1CCN(c2ccccc2)CC1` (stereo in doubt) are 2000 nM, 710 nM, 820 nM, 320 nM and 440 nM.

The values are drawn from ChEMBL document CHEMBL1134812, “Benzamide bioisosteres incorporating dihydroheteroazole substructures: EPC synthesis and SAR leading to a selective dopamine D4 receptor partial agonist (FAUC 179)” (Bioorg Med Chem Lett, 2001).
